Test results taken from ChEMBL document CHEMBL1828595, “A facile four-component sequential protocol in the expedient synthesis of novel 2-aryl-5-methyl-2,3-dihydro-1H-3-pyrazolones in water and their antitubercular evaluation” (2011).
Values after ≈ are worked out from the molar mass of the structure shown.

Tested on: Mycobacterium tuberculosis
Test: Ratio of MIC for ethambutol to compound for Mycobacterium tuberculosis H37Rv by agar dilution method
Format: functional
Summary of the method: (§1)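 Ratio of reference-drug MIC to test-compound MIC. Both MICs were measured against M. tuberculosis H37Rv by agar dilution on OADC-supplemented Middlebrook 7H11 at pH 7.4, with 99% growth inhibition as endpoint, in duplicate.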

SMILES	Ratio
Cc1[nH]n(-c2ccc(F)cc2)c(=O)c1C(c1ccc(Cl)cc1Cl)c1c(O)ccc2ccccc12 (stereo not given)	4.75

Tested on: Mycobacterium tuberculosis
Test: Antitubercular activity against Mycobacterium tuberculosis H37Rv by agar dilution method
Format: functional
Summary of the method: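 M. tuberculosis H37Rv on Middlebrook 7H11 agar with OADC, agar dilution per NCCLS-type MIC method, pH 7.4. MIC taken as the lowest concentration inhibiting 99% of bacterial growth, determined in duplicate.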

SMILES	MIC
Cc1[nH]n(-c2ccccc2)c(=O)c1C(c1ccc([N+](=O)[O-])cc1)c1c(O)ccc2ccccc12 (stereo not given)	6.9 µM (≈ 3.12 µg/mL)
Cc1[nH]n(-c2ccccc2)c(=O)c1C(c1ccc(C(C)C)cc1)c1c(O)ccc2ccccc12 (stereo not given)	14 µM (≈ 6.28 µg/mL)
Cc1[nH]n(-c2ccc(F)cc2)c(=O)c1C(c1ccc([N+](=O)[O-])cc1)c1c(O)ccc2ccccc12 (stereo not given)	3.3 µM (≈ 1.55 µg/mL)
Cc1ccc(C(c2c(C)[nH]n(-c3ccc(F)cc3)c2=O)c2c(O)ccc3ccccc23)cc1 (stereo not given)	14.2 µM (≈ 6.23 µg/mL)
Cc1[nH]n(-c2ccc(F)cc2)c(=O)c1C(c1ccc(F)cc1)c1c(O)ccc2ccccc12 (stereo not given)	7.1 µM (≈ 3.14 µg/mL)
COc1ccc(C(c2c(C)[nH]n(-c3ccccc3)c2=O)c2c(O)ccc3ccccc23)cc1 (stereo not given)	28.6 µM (≈ 12.5 µg/mL)
NNC(=O)c1ccncc1 [ISONIAZID]	0.4 µM (≈ 0.0549 µg/mL)
Cc1[nH]n(-c2ccccc2)c(=O)c1C(c1ccccc1)c1c(O)ccc2ccccc12 (stereo not given)	30.8 µM (≈ 12.5 µg/mL)
Cc1[nH]n(-c2ccc(F)cc2)c(=O)c1C(c1ccc(Cl)cc1Cl)c1c(O)ccc2ccccc12 (stereo not given)	1.6 µM (≈ 0.789 µg/mL)
Cc1[nH]n(-c2ccc(F)cc2)c(=O)c1C(c1cccc([N+](=O)[O-])c1)c1c(O)ccc2ccccc12 (stereo not given)	6.7 µM (≈ 3.15 µg/mL)
Cc1[nH]n(-c2ccc(Cl)cc2)c(=O)c1C(c1ccc(Cl)cc1)c1c(O)ccc2ccccc12 (stereo not given)	6.6 µM (≈ 3.14 µg/mL)
CO[C@H]1/C=C/O[C@@]2(C)Oc3c(C)c(O)c4c(O)c(c(/C=N/N5CCN(C)CC5)c(O)c4c3C2=O)NC(=O)/C(C)=C\C=C\[C@H](C)[C@H](O)[C@@H](C)[C@@H](O)[C@@H](C)[C@H](OC(C)=O)[C@@H]1C [RIFAMPIN]	0.1 µM (≈ 0.0823 µg/mL)
Cc1ccc(C(c2c(C)[nH]n(-c3ccccc3)c2=O)c2c(O)ccc3ccccc23)cc1 (stereo not given)	29.7 µM (≈ 12.5 µg/mL)
CC[C@@H](CO)NCCN[C@@H](CC)CO [ETHAMBUTOL]	7.6 µM (≈ 1.55 µg/mL)
Cc1[nH]n(-c2ccc(F)cc2)c(=O)c1C(c1ccc(Cl)cc1)c1c(O)ccc2ccccc12 (stereo not given)	3.4 µM (≈ 1.56 µg/mL)
Cc1[nH]n(-c2ccc(F)cc2)c(=O)c1C(c1ccccc1)c1c(O)ccc2ccccc12 (stereo not given)	14.7 µM (≈ 6.24 µg/mL)
Cc1[nH]n(-c2ccccc2)c(=O)c1C(c1ccccc1[N+](=O)[O-])c1c(O)ccc2ccccc12 (stereo not given)	13.8 µM (≈ 6.23 µg/mL)
Cc1[nH]n(-c2ccccc2)c(=O)c1C(c1ccc(Cl)cc1)c1c(O)ccc2ccccc12 (stereo not given)	14.1 µM (≈ 6.22 µg/mL)

Tested on: Mycobacterium tuberculosis
Test: Ratio of MIC for ciprofloxacin to compound for Mycobacterium tuberculosis H37Rv by agar dilution method
Format: functional
Summary of the method: as §1

SMILES	Ratio
Cc1[nH]n(-c2ccc(F)cc2)c(=O)c1C(c1ccc(Cl)cc1Cl)c1c(O)ccc2ccccc12 (stereo not given)	2.94
